Screening data as filed in PubChem.
TAAR1 agonist = human TAAR1 agonism | CHO RD-HGA16 TAAR1, Fluo-8 calcium fluorescence; vehicle wells 0%, saturating PEA agonist 100% | activation, % at 3 µM | hit rate 0.99% among 360,000;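 active = activation above the mean activation of all test compounds in the run plus 3 SD, cut at about 38% in these data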
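Test system: RD-HGA16 (CHO) cells co-expressing Gα16 and hTAAR1 / Benchmarks: DMSO vehicle as 0%, PEA at EC100 as 100% / Repeats: no replicates (n 1) / Measure: % activation from peak over basal fluorescence ratio, DMSO-to-PEA scaled / Timing: 17-24 h plating, Fluo-8 75 min 37 °C, 30 min RT / Technique: kinetic Fluo-8 calcium fluorescence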
CHO parental Ca = signal in parental CHO cells, OX1R antagonist counter-screen | parental CHO-K1, ATP-induced calcium, Fluo-8 fluorescence | inhibition, % at 5.6 µM | hit rate 0.63% among 330,000 | AID 463079;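 active = inhibition above that plate's mean sample inhibition plus 3 SD, cut at about 26% in these data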;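 also: 0% = ATP-challenged DMSO wells and 100% = DMSO wells without ATP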
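Measured by: calcium-sensitive Fluo-8 fluorescence / Test system: CHO parental line / Controls: ATP-challenged DMSO wells low, unchallenged DMSO wells high / Measure: % inhibition / Compound: single nominal dose of 5.6 µM per compound / Replicates: single well per compound, no replicates / Reagent: ATP as calcium-mobilizing challenge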
OX1R antag-1 = blocks the human orexin 1 receptor; O43613; OX1R-expressing cells, FRET antagonist read-out; inhibition, % at 6.6 µM; hit rate 1.8% among 330,000; in the data active = inhibition mostly above about 38%, no sharp cut-off; inactive = mostly below about 40%;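 also: 0% = agonist challenge alone and 100% = reference antagonist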
Target sequence (O43613 whole entry, looked up): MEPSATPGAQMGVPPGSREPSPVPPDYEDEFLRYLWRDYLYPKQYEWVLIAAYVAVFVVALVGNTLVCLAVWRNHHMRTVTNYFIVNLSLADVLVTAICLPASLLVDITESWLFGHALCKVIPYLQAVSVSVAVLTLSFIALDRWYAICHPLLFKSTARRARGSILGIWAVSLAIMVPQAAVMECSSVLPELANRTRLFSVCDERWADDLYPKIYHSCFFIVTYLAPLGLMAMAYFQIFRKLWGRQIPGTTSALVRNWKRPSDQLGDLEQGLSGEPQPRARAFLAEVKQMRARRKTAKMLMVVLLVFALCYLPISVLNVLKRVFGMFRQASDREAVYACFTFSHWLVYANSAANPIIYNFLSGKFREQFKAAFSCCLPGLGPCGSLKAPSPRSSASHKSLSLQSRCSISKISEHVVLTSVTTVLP
OX1R antag-2 = antagonists of human orexin 1 receptor; O43613; CHO/OX1R cells, Fluo-8 calcium fluorescence, orexin A; inhibition, % at 5 µM; hit rate 0.43% among 330,000; AID 434989;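 active = inhibition above its plate's threshold, mean inhibition of all tested compounds on the plate plus 3 SD, cut at about 37% in these data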;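 also: 0% = orexin A challenge wells and 100% = SB-334867-A antagonist wells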
TAAR1 antag = human TAAR1 antagonism; CHO RD-HGA16 TAAR1, Fluo-8 calcium fluorescence, antagonist; inhibition, % at 3 µM; hit rate 1.5% among 360,000;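 active = inhibition above a per-plate cutoff, the mean inhibition of test compounds on that plate plus 3 SD, cut at about 49% in these data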;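 also: 0% = DMSO plus EC80 beta-PEA response and 100% = DMSO alone without agonist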
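Test system: hTAAR1-expressing CHO RD-HGA16 cells, Gα16-coupled; Probe or stimulus: EC80 β-phenethylamine stimulus; Compound dosing: single nominal final test compound concentration of 3 µM; Timing: 140 s kinetic read after compound, 140 s after agonist; Signal: Fluo-8 calcium-sensitive fluorescence; Measure: % inhibition of agonist calcium response; Controls: DMSO and EC80 PEA controls.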
NTR1 ag = agonists of human neurotensin receptor NTR1; P30989; NTR1-U2OS beta-arrestin-GFP spot imaging, agonist mode; activation, % at 20 µM; hit rate 0.17% among 330,000; AID 493036;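 active = activation at or above 40% of the spot to cytoplasm intensity ratio, with at least 20 cells analyzed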;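 also: 0% = DMSO without peptide and 100% = 100 nM NTR1 peptide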
The depositor's hits bear a star. Shown are actives, neighbours in structure and some others; about 4% of the full set was active somewhere.

`COc1cc(CNC(=O)c2ccc3c(c2)S(=O)(=O)c2ccccc2C3=O)cc(OC)c1` gave TAAR1 agonist 11, CHO parental Ca -13, OX1R antag-1 18, OX1R antag-2 -14, TAAR1 antag 16 and NTR1 ag 9.
For COc1cc2c(cc1NC(=O)CN1C(=O)NC3(CCc4ccccc43)C1=O)oc1ccccc12 (stereo not given) the results were TAAR1 agonist 8, CHO parental Ca 19, OX1R antag-1 28, OX1R antag-2 7, TAAR1 antag 50* and NTR1 ag 1.
For O=C(/C=C/c1ccccc1)Nc1nc(-c2ccncc2)cs1 the results were TAAR1 agonist 3, CHO parental Ca 17, OX1R antag-1 25, OX1R antag-2 -18, TAAR1 antag 50* and NTR1 ag 0.
For COc1ccc(C(=O)OCC(=O)Nc2nnc(-c3ccccc3)o2)cc1 the results were TAAR1 agonist 1, CHO parental Ca -12, OX1R antag-1 52*, OX1R antag-2 -12, TAAR1 antag -27 and NTR1 ag 2.
For N#CC(c1c(Cl)cccc1N1CCCCC1)N1CCCCC1 (stereo not given) the results were TAAR1 agonist 0 and TAAR1 antag -4.
`CCOC(=O)c1c(C)[nH]c(C)c1C(=O)COC(=O)/C=C/c1cccc(Cl)c1` gave TAAR1 agonist -1, CHO parental Ca -8, OX1R antag-1 49, OX1R antag-2 -10, TAAR1 antag 22 and NTR1 ag 30.
O=C(CCN1C(=O)/C(=C\c2cccc(Br)c2)SC1=S)N1CCOCC1 was read as TAAR1 agonist 0, CHO parental Ca -11, OX1R antag-1 12, OX1R antag-2 -15, TAAR1 antag 5 and NTR1 ag 0.
For COc1ccc(S(=O)(=O)N2CCCCC2)cc1NC(=O)COC(=O)c1ccco1 the results were TAAR1 agonist 2, CHO parental Ca -13, OX1R antag-1 -1, OX1R antag-2 1, TAAR1 antag 2 and NTR1 ag 1.
Cc1cc(C)cc(Nc2cc(=O)n(C3CCCCC3)c(=O)[nH]2)c1 was read as TAAR1 agonist 10, CHO parental Ca -17, OX1R antag-1 19, OX1R antag-2 -6, TAAR1 antag 22 and NTR1 ag 2.
Screening N#Cc1cccc(OCCCN2CCC(C(O)(c3ccccc3)c3ccccc3)CC2)c1 returned TAAR1 agonist 22 and TAAR1 antag 6.
`CS(=O)(=O)c1ccc(NCCc2ccc(S(N)(=O)=O)cc2)c([N+](=O)[O-])c1` gave TAAR1 agonist -2, CHO parental Ca 0, OX1R antag-1 64, OX1R antag-2 -11, TAAR1 antag 15 and NTR1 ag -2.
For Oc1ccc2ccccc2c1-c1sc(Nc2ccccc2)n[n+]1-c1ccc(F)cc1 the results were TAAR1 agonist 14, CHO parental Ca -17, OX1R antag-1 5, OX1R antag-2 -21, TAAR1 antag 6 and NTR1 ag -9.
O=C(OCn1ncc(Cl)c(Cl)c1=O)c1cccc(C(F)(F)F)c1 was read as CHO parental Ca 81*, OX1R antag-1 6, OX1R antag-2 52* and NTR1 ag 16.
For COc1ccc(C(=O)NNC(=O)c2cc3cccc(OC)c3oc2=O)cc1 the results were TAAR1 agonist 14, CHO parental Ca -5, OX1R antag-1 50*, OX1R antag-2 -16, TAAR1 antag -7 and NTR1 ag 0.
`COC(=O)[C@]12CCCCC=C1N(Cc1cccc3ccccc13)C(=O)[C@H](CC(=O)NCc1ccc(OC)c(OC)c1)C2` gave TAAR1 agonist 27 and TAAR1 antag 49*.
For CC(C)C1C(C#N)=C(N)Oc2n[nH]c(-c3ccc4ccccc4c3)c21 (stereo not given) the results were TAAR1 agonist 22, CHO parental Ca 34*, OX1R antag-1 -4, OX1R antag-2 42, TAAR1 antag 32 and NTR1 ag 10.
CN(C)c1ccc(/C=C(\C#N)C(=O)OCC(=O)N(C)C2CCS(=O)(=O)C2)cc1 (stereo not given) was read as TAAR1 agonist 3, CHO parental Ca -4, OX1R antag-1 35*, OX1R antag-2 1, TAAR1 antag 14 and NTR1 ag 6.
Screening CCn1c(=O)c(C(=O)NNC(=O)c2ccccc2Cl)c(O)c2ccccc21 returned TAAR1 agonist 54*, CHO parental Ca -8, OX1R antag-1 34, OX1R antag-2 -27, TAAR1 antag 15 and NTR1 ag 4.
COc1ccc(S(=O)(=O)N(CC(=O)NCC2CCCO2)C2CCCCC2)cc1OC (stereo not given) was read as TAAR1 agonist 0, CHO parental Ca -15, OX1R antag-1 6, OX1R antag-2 1, TAAR1 antag -13 and NTR1 ag -1.
Screening NS(=O)(=O)c1ccc(CNC(=O)Cn2nc(C(F)F)cc2C(F)F)cc1 returned TAAR1 agonist 1, CHO parental Ca -2, OX1R antag-1 4, OX1R antag-2 -4, TAAR1 antag -9 and NTR1 ag -2.
For CCCCNCc1ccc(OCc2ccc(Cl)nc2)c(OC)c1 the results were TAAR1 agonist 2, CHO parental Ca -23, OX1R antag-1 0, OX1R antag-2 -27, TAAR1 antag -25 and NTR1 ag 2.
For CCCCNc1ccc2c(c1)OC[C@@H](CC(C)C)NS2(=O)=O the results were TAAR1 agonist -1 and TAAR1 antag -23.
Screening CC1CCCN(CCCNC(=O)C2CCC(CNS(=O)(=O)c3cccc4nsnc34)CC2)C1 (stereo not given) returned CHO parental Ca -7, OX1R antag-1 48*, OX1R antag-2 1 and NTR1 ag 0.
`COc1ccc(CSC(=N)N)cc1[N+](=O)[O-]` gave TAAR1 agonist 0, CHO parental Ca -2, OX1R antag-1 24, OX1R antag-2 -6, TAAR1 antag -19 and NTR1 ag 0.
COC(=O)C1=C(C)N(Cc2cccc(C(F)(F)F)c2)C(=NCc2ccc3c(c2)OCO3)NC1CCc1ccccc1 (stereo not given) was read as TAAR1 agonist 13 and TAAR1 antag -12.
Cc1cc2c(cc1C)-n1nnnc1C(N1CCCNCC1)C(=O)N2 (stereo not given) was read as TAAR1 agonist 2 and TAAR1 antag 1.
Screening O=[N+]([O-])c1ccc(C2=CSC3=NCCN23)cc1 returned TAAR1 agonist 0, CHO parental Ca 6, OX1R antag-1 47*, OX1R antag-2 0, TAAR1 antag -13 and NTR1 ag 0.
For CCn1cc(C(=O)NC2CCCc3c2cnn3-c2cccc(C)c2C)cn1 (stereo not given) the results were TAAR1 agonist 6, CHO parental Ca 54*, OX1R antag-1 54, OX1R antag-2 16, TAAR1 antag 2 and NTR1 ag 0.
Screening Fc1ccc(-n2nnc(-c3cccnc3)n2)cc1 returned TAAR1 agonist 1, CHO parental Ca -18, OX1R antag-1 28, OX1R antag-2 -12, TAAR1 antag -4 and NTR1 ag 1.
Screening O=C(CNC(=O)c1ccc2c(c1)OCO2)N/N=C/c1cc(Br)ccc1O returned TAAR1 agonist -2, CHO parental Ca 7, OX1R antag-1 48*, OX1R antag-2 3, TAAR1 antag 0 and NTR1 ag 0.
